Data from ChEMBL document CHEMBL3272095, “Synthesis and antiviral activity of 5- and 5'-substituted thymidine analogs” (J Med Chem, 1976).

Tests used:
[1] = Cytotoxicity against mouse Sarcoma 180 cells assessed as cell viability at 100 uM after 18 to 24 hrs relative to control; type: cell-based; details: in the assay text read “18 to 42 hrs” for “18 to 24 hrs”, read-out: Activity
How it was run: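 Sarcoma 180 cells were grown in medium with horse serum at 37 °C under humidified 5% CO2–95% air, with a generation time of about 18 h. Compound was added to exponentially growing cultures at about 2 × 10^4 cells/ml. The increase in cell number was measured after 18 and 42 h, and percent inhibition was calculated relative to a drug-free control.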

Human alphaherpesvirus 1 [2] = test: Antiviral activity against Herpes simplex virus 1 infected in African green monkey Vero cells assessed as viral titer at 400 uM after 40 hrs by plaque formation assay relative to control; type: functional
How it was run: (§1)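 After a 1 h adsorption at 37 °C, inoculum was removed, cells were PBS-washed, and medium with or without compound was added. Incubation was 40 h at 37 °C. Cultures were freeze-thawed three times, and lysate yield was titrated by plaque assay on Vero. Pfu given as % of drug-free culture.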

[3] = Cytotoxicity against mouse Sarcoma 180 cells assessed as cell viability at 400 uM after 18 to 42 hrs relative to control
Human alphaherpesvirus 1 [4] = test: Antiviral activity against Herpes simplex virus 1 infected in African green monkey Vero cells assessed as viral titer at 200 uM after 40 hrs by plaque formation assay relative to control; type: functional; how it was run: as §1
Vero = test: Cytotoxicity against African green monkey Vero cells assessed as inhibition of replication; type: cell-based; details: chlorocebus sabaeus

Row | SMILES | viability at 100 µM [1] | Activity (Human alphaherpesvirus 1 [2]) | viability at 400 µM [3] | Activity (Human alphaherpesvirus 1 [4]) | Activity (Vero)
1 | Cc1ccc(S(=O)(=O)OC[C@H]2O[C@@H](n3cc(Cl)c(=O)[nH]c3=O)C[C@@H]2O)cc1 | 65% | – | – | – | –
2 | [N-]=[N+]=NC[C@H]1O[C@@H](n2cc(Cl)c(=O)[nH]c2=O)C[C@@H]1O | – | 81% | 100% | – | –
3 | NC[C@H]1O[C@@H](n2cc(Br)c(O)nc2=O)C[C@@H]1O | – | – | – | 1% | Non-toxic
4 | [N-]=[N+]=NC[C@H]1O[C@@H](n2cc(Br)c(=O)[nH]c2=O)C[C@@H]1O | – | 54% | 100% | – | –
5 | [N-]=[N+]=NC[C@H]1O[C@@H](n2cc(I)c(=O)[nH]c2=O)C[C@@H]1O | – | 60% | 100% | – | –
6 | NC[C@H]1O[C@@H](n2ccc(=O)[nH]c2=O)C[C@@H]1O | – | 101% | 100% | – | –
7 | NC[C@H]1O[C@@H](n2cc(Cl)c(O)nc2=O)C[C@@H]1O | – | 29% | 100% | – | Non-toxic
8 | Cc1cn([C@H]2C[C@H](O)[C@@H](CN)O2)c(=O)[nH]c1=O | – | 3% | 100% | – | Non-toxic
9 | Cc1ccc(S(=O)(=O)OC[C@H]2O[C@@H](n3cc(Br)c(=O)[nH]c3=O)C[C@@H]2O)cc1 | 65% | – | – | – | –
